Assay results reported in the EternaBench riboswitch data.

Tested on: MS2 coat protein
Experiment: apparent Kd, MS2 coat protein; higher = weaker binding; RNA-MaP array; FMN 200 µM where present
Outline: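 Apparent Kd: the median of filtered binding-curve fits from single clusters. Designs were transcribed on Illumina sequencing-chip clusters by stalled E. coli RNA polymerase and titrated with SNAP-549-labelled MS2 coat protein from 0.7 or 1.5 nM, doubling to 3 µM, in 100 mM Tris-HCl pH 7.5, 80 mM KCl, 4 mM MgCl2, BSA, DTT, yeast tRNA and Tween-20. Each series ran without and then with constant ligand, and green signal was normalised to red-channel RNA signal and control-cluster median Fmax.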

[1] = designed as: ON switch for flavin mononucleotide, no ligand
[2] = ligand present: flavin mononucleotide, designed as: ON switch for flavin mononucleotide
[3] = designed as: OFF switch for flavin mononucleotide, no ligand
[4] = ligand present: flavin mononucleotide, designed as: OFF switch for flavin mononucleotide

| Sequence | apparent Kd [1] [nM] | apparent Kd [2] [nM] | apparent Kd [3] [nM] | apparent Kd [4] [nM] |
| --- | --- | --- | --- | --- |
| CCAGAUUUCACAGGAUAUAUUGAUGACAUGAGGAUCACCCAUGUACCGGCAGUAGAAGGGUGAACGCUCGUGACCACGUGCGUG | 253 | 134 | – | – |
| AAUUAAUUAAUUAAUAUACAUGAGGAUCACCCAUGUAAGAUCAAGGAUAUCAGCUCGAUUAGAGCUGAGAAGGUGAUCACAUGU | 357 | 501 | – | – |
| CCUUAAAAGAUCCAAAAUUACAACAUGAGGAUCACCCAUGUGCAGGAUAUCGUGCCAGUGAUGUACGAGAAGGGCAGACUCUGC | – | – | 147 | 170 |
| UUAAUGUGAGGAUAUCAGGUGUGCUAGCGUACUGGUACAUCUGAGAAGGCACAUGAGGAUCACCCAUGUUCCUU | – | – | 16.4 | 55.3 |
| UAUCAUUACACGAAGGAUAUCGAUAAUUGAACAUGAGGAUCACCCAUGUGAUAUAUUUUACAGUUCGAGAAGGUCGAGGGUGAAG | 35.6 | 18 | – | – |
| GCCAUCGCAUGAGGAUAUGCUCGGGUUUCCCGAGCAGAAGGCAUGUCAUAAGACAUGAGGAUCACCCAUGUAGUUAAGAUGGCA | 813 | 35.9 | – | – |
| GUGCGAGCCACAGGAUAUCUACAAAUUUACUGUAGAGAAGGGUGACCUCGUGCACCACAUGAGGAUCACCCAUGUAACUAGGCG | 26.3 | 53 | – | – |
| UUUUUAUUUGAAGGAUAUACUUAACAUGAGGAUCACCCAUGUGGUGUUGUGAGUGAGUGAGUUUAGUAGAAGGUCAAUUAUUUU | – | – | 373 | 703 |
| AGCAGCUCGUCAGGAUAUACGUCACUGCGUCAGCAGUGUGGUAAGAUCACAUGAGGAUCACCCAUGUAGAAGGGACGAGCUGAU | – | – | 13.7 | 273 |
| GGAUAGGACAGAGGAUAUACGUGCUAGAGAUACUAGCAACAUUUCCUCACAUGAGGAUCACCCAUGUAGAAGGCUGUCCUAUCG | – | – | 8.16 | 190 |
| AUAUCCUAGAUAGGAUAUACUGAGGUUGAAUGGGUAGAAGGAUCGUUAGGGUGGACUACAUGAGGAUCACCCAUGUUGUUUAUU | 213 | 208 | – | – |
| UAGAUUUAUGUAGGAUAUACAUUUUGUACGUAUGUAGAAGGACAUGAGGAUCACCCAUGUAAAUAAAUAUUAAAUAUCAUAAUU | – | – | 50.5 | 32.4 |
| AAGCGGGUCUUCAGGGUAAUGAACAUGAGGAUCACCCAUGUGCAGGAUAUGACGGAUCCGCACCGUCAGAAGGGCACUAAGUAC | – | – | 24.6 | 69.9 |
| GGUAAGAUGCAGAAGGUGUUAGCUAGAGCUACGACAUGAGGAUCACCCAUGUACUAGAAACAGUACAAGGAUAUGCAUCUUACG | 19.1 | 6.5 | – | – |
| AUCAGCUCGUCAGGAUAUACGUCACUGCUUCGGCAGUGUGGUAAGAUUACAUGAGGAUCACCCAUGUAGAAGGGACGAGCUGAU | – | – | 6 | 8.61 |
| UUGGACUACGUAGGAUAUGUAGGAUUUUCCUACAUGAGGAUCACCCAUGUUAGCAUGGAAGAAGGACAGAAGGACGUGGUCCAU | 782 | 79.3 | – | – |
| ACCGUCCUCGUCAGGAUAUGUAUUGACUCUCCGAUACAGAAGGGACAUGAGGAUCACCCAUGUCCGGGACCUUA | – | – | 18.2 | 21.7 |
| CAUCCACAUGAGGAUCACCCAUGUCAGGAUAUCGCGCGCGCGUUUUCGGUCUUUCGCGCGAGAAGGGACGACUG | – | – | 15.4 | 16.3 |
| GUGAAACAUGAGGAUCACCCAUGUGAGGAUAUGUUUUAGUACUGGAGACAGUACAUCUAUAGAAGGCACAAUGG | – | – | 68.2 | 89.1 |
| AGCUAGUGAGGAUAUACGAACAUGUCAAAAGACUGUAAGGGACAUGAGGAUCACCCAUGUAGAAGGCACUAGCA | – | – | 45.2 | 384 |
| GUUCGUUUGAUAGGAUAUCGCUAUACAUGAGGAUCACCCAUGUUUACCACGCUGGUUUUUCGUACCGAGAAGGAUUCUGAUGAU | 40.2 | 36.2 | – | – |
| GCUGUGGCAUGAGGAUAUGGUCAGGUUUCCUGACCAGAAGGCAUGUCAAUAGACAUGAGGAUCACCCAUGUAGUUAACACAGCA | 514 | 45.9 | – | – |
| UCAAUUGCGUAGGAUAUACGGGCGCAGGCUAGAGUAGAAGGACGCACAUGAGGAUCACCCAUGUGGGUACCGAU | – | – | 17.7 | 114 |
| AGACCCAUGACAUGACAUGACAUGAGGAUCACCCAUGUUUACAAGGAUAUGUUGAUGAAACAUCAACAGAAGGUGUAAUGGGCU | – | – | 20.9 | 73.1 |

| Sequence | apparent Kd [1] [nM] | apparent Kd [2] [nM] | apparent Kd [3] [nM] | apparent Kd [4] [nM] |
| --- | --- | --- | --- | --- |
| AGUGUCAUCGAGAAGGCCUCAACAUGAGGAUCACCCAUGUUGUAAUAUGGGAGGAUAUCGAUGAUACAGCUACGUUUCGUAGCU | 18.9 | 5.65 | – | – |
| AAAUACCGGUGAGGAUAUUUUUAAUAGAGCUUUAUGAUAUACAUGAGGAUCACCCAUGUUACGUUAAAGAAGGCAUCGGAUAAA | – | – | 18.4 | 16.6 |
| UGGUACUAGGGAGGAUAUGGAAAGAUACAUGAGGAUCACCCAUGUUUAAGAAUGCCGAGAGGCAACUAGAAGGCCCUAGUACCU | 11.1 | 5.29 | – | – |
| GCCAAGCAAAAUAAAAUAAAUAAAACAUGAGGAUCACCCAUGUAGGAUAUGCUACACAAAGUGUAGCAGAAGGACAAGCUUGGC | – | – | 14.6 | 19 |
| GUGGUACAUGAGGAUCACCCAUGUUAGGAUAUCGCGUGAGGUUUUACUUCCGCACACGCGAGAAGGGACGUCUU | – | – | 54.9 | 41.6 |
| GUGUGUUGCGGGCAGGAUAUGUACUUGAGUACAUGAGGAUCACCCAUGUGCGGGUGUUUCACCCGACAGAAGGGCCUAUCGCGAC | 977 | 309 | – | – |
| CCGGAAGUACAGGAUAUCGUAUCGGAUACGAUACGAGAAGGGUAUACAUGAGGAUCACCCAUGUGUCCUACCGG | – | – | 29.3 | 31.5 |
| UAGCGGUAGGGAGGAUAUGCGAAAGGAAGGCCCGCAGAAGGCCUUACAUGAGGAUCACCCAUGUAGGAUGCCUGGGUGGUGCCC | – | – | 14.5 | 26.4 |
| GCCUUAUCUGUCAGGAUAUACAAUUUUUUUUUUUUGUAGAAGGGACAUGAGGAUCACCCAUGUACAUUACAUUG | – | – | 34 | 57.9 |
| AGAUAACACCAGAAGGACAUGAGGAUCACCCAUGUAGGAUAUGGGCAUCACUCGAGAAAGAAAAGACCAAAUGUACACGCGGUC | 91.7 | 9.27 | – | – |
| GAGCGAAAGCUCAAUGUCGAUAGCAGAAGGACAUGAAAACAUGAAAACACAUGAGGAUCACCCAUGUAGGAUAUGCUAUCGACU | – | – | 9.43 | 84.8 |
| UCUGAUUGGUGAGGAUAUACAUAAUUUAUGACUGUAGAAGGCACAAACCUCAAGACAUGAGGAUCACCCAUGUGGUAUUUAGAU | – | – | 348 | 506 |
| CUAUCGCAAGGAUAUACAUGAGGAUCACCCAUGUGGAAGAAUGGCCCAAAUCUAACAUGUAGAAGGUGCUAAAA | – | – | 40.6 | 64.9 |
| CGUUGACAUGAGGAUCACCCAUGUCAGAUCUGGUCAGGAUAUGGUGUGGUUUGGCUAUUGCCAGAAGGGACGUCUG | 43.1 | 46.8 | – | – |
| UUCAAGGGUUGAGGAUAUCCCGGUUGUGUCCUCAUCCGCCAAGGUACAUGAGGAUCACCCAUGUGGGAGAAGGCAAUACUAGAG | – | – | 130 | 182 |
| GUUUUACAUGAGGAUCACCCAUGUGAGGAUAUAUUGUUAUUUUUGAUAUUUUUUGGUGGUAGAAGGCGCGUGAU | – | – | 36.4 | 32.7 |
| AAGGGACAUGAGGAUCACCCAUGUUCGAAAGACGAUGGAUCGCAGGAUAUCCAGUGUUAGAGAGAGGAGAAGGGUGAUCCUAUU | 36.3 | 27.7 | – | – |
| UGGUACUAGGGAGGAUAUGGGAAGAUACAUGAGGAUCACCCAUGUUUAAGAAUGCCAAGAGGCAACUAGAAGGCCCUAGUACCU | 384 | 17.8 | – | – |
| GUGUACAGAGGAUAUGCACGAGUAGUUACGAAAGUAACUACACAUGAGGAUCACCCAUGUAGAAGGCUGUACAC | – | – | 13.2 | 16.9 |
| GUACUGAAGCUUUGCUUUAGUCGUACAUGAGGAUCACCCAUGUAGGAUAUGGUAGGCAUUGCUUACUAGAAGGAUAGAGUGAUC | – | – | 85 | 54.9 |
| GCCAUCACAUGAGGAUAUGCUCCCGUUUCGGGAGCAGAAGGCAUGUCAUCAGACAUGAGGAUCACCCAUGUAGUUAAGAUGGCA | 361 | 15.1 | – | – |
| UUGCAGUGCGGGUAGGAUAUGUAGGGUGGUACAUGAGGAUCACCCAUGUGUCCACCCUUCGACCGGCAGAAGGGCCUAUCACUGC | 17.1 | 15.6 | – | – |
| UGUCAUAUAUAGAAGGGUAGUAGGGAUUUACAUGAGGAUCACCCAUGUAUUAUAGGAUAUGUGUAUAGUUUUUAUUCAAGUUUA | – | – | 24.7 | 18.8 |
| UGGUACUAGGGAGGAUAUGGGAAGAUACAUGAGGAUCACCCAUGUUUAAGAAUGCCGAGAGGCAACUAGAAGGCCUUAGUACCU | 504 | 20.8 | – | – |
